Bioassay records (PubChem)
Hits are enriched below; roughly 1.9% of the tested compounds scored in any of these assays.
DSG3 Ab inh – inhibitors of pemphigus antibody binding to DSG3, primary screen, biochemical, bead-based, flow cytometry, scFv-GFP | Desmoglein-3 (Homo sapiens), P32926 | DSG3-coupled beads, scFv-anti-DSG3-GFP binding; stronger effect = lower value | binding (percent of control), % at 10 µM | 0.48% of 310,000 active;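 active means binding more than 3 SD below its plate's average and above zero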;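 further: hits lower antibody fragment binding to DSG3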
Target sequence (P32926 whole entry, looked up, the tested form may be a part): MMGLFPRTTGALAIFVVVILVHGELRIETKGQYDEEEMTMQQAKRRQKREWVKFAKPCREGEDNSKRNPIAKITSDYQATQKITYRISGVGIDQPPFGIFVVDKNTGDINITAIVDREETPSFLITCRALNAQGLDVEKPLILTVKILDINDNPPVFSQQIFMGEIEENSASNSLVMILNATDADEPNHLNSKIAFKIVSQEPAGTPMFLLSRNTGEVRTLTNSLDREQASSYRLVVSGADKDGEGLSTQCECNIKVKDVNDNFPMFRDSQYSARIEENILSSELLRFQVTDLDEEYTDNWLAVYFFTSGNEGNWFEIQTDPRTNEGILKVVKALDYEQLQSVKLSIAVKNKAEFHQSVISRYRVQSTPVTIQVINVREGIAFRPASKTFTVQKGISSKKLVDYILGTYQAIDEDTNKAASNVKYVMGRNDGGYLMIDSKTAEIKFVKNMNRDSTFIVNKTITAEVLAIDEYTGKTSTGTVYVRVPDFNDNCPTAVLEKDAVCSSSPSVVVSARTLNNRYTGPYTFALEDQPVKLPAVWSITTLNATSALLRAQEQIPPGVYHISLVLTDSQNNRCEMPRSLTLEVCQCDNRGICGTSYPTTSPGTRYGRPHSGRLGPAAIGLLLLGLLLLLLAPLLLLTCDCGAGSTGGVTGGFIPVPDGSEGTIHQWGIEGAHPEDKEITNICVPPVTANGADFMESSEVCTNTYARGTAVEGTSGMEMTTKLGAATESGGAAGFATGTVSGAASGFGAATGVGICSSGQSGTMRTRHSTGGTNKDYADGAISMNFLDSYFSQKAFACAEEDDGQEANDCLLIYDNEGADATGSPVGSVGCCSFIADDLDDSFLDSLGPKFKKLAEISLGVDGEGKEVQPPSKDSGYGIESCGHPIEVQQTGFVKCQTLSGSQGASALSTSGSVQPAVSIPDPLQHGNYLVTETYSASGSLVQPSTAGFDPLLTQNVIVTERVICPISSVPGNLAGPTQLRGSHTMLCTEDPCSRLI
TbMetRS inhib – T. brucei MetRS inhibitors, primary screen, biochemical, luminescence | inhibition, % at 11.9 µM | AID 624268, 2012 | 0.4% of 360,000 active | purified T. brucei MetRS, ATP depletion, Kinase-Glo luminescence;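 active means inhibition above a per-plate cutoff of the control wells' mean inhibition plus 3 SD, cut at about 5.5% in these data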;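 further: 0% = DMSO wells median and 100% = median of wells with control inhibitor compound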
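Material: parasite MetRS enzyme / Replication: singlicate, one well per compound / Signal: luminescence of leftover ATP / Schedule: 2 h aminoacylation at 25 °C after 15 min preincubation / Medium: HEPES-MgCl2-KCl buffer plus DTT, spermine, BSA, pyrophosphatase / Doses: 11.9 µM single point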
NadD block – inhibitors of S. aureus NadD, primary screen, biochemical, colorimetric, uHTS; Nicotinate-nucleotide adenylyltransferase NadD (Staphylococcus aureus N315); purified NadD enzyme, colorimetric absorbance read-out; inhibition, % at 20 µM; 0.78% of 360,000 active; AID 602399, 2012; in the data active means inhibition above about 26%
core dimer inh – inhibitors of HCV core protein dimerization, primary screen, biochemical, TR-FRET, high-throughput. TR-FRET GST/Flag-core106 dimerization, 1536-well. inhibition, % at 5 µM. 0.33% of 300,000 active. AID 1899, 2009;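 active means inhibition above the mean of all tested compounds plus 3 SD, set per screening campaign, cut at about 45% in these data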
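Assay system: GST-tagged and Flag-tagged HCV core protein residues 1-106 / Times: compound-protein-antibody incubation 4 h at 22.5 °C / Signal: time-resolved FRET, ex 340 nm, em 617 and 671 nm / Evaluation: % inhibition based on acceptor/donor emission ratio / Benchmarks: wells lacking GST-core106 and wells with excess unlabelled core106 / Repeats: singlicate, one well per compound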
Rce1 inhib – yeast Rce1p protease inhibitors, primary screen, biochemical, fluorescence, cell-free homogeneous. yeast membranes, quenched prenylated peptide cleavage fluorescence. calls only. 0.27% of 290,000 active. AID 2563, 2010;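 active means fall in fluorescence gain of 50% or more versus controls, with final raw signal at or below 3038400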;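 further: plate controls were neutral control wells for no effect and wells lacking membranes for full effect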
* = called active by the depositor; i = inactive; x = not tested or not shown; + = active, no number.

SMILES	DSG3 Ab inh	TbMetRS inhib	NadD block	core dimer inh	Rce1 inhib
Oc1ccc(N=C/C=C/c2cccc(Br)c2)cc1-c1nc2ccccc2s1	75	-1	41*	29	i
Cc1cc(Cl)ccc1OCCCC(=O)NCCCn1ccnc1	101	3	-5	8	i
CCCSc1nc(N)c(C#N)c(-c2ccc(C)cc2)c1C#N	x	-1	-2	43	i
COc1ccc(NC(=O)CN(C)C(=O)c2cc(-c3ccco3)nc3ccccc23)cc1	92	0	23	61*	x
NNc1nc2c(-c3ccc(Cl)cc3)nnn2c2ccccc12	68*	-1	20	4	i
O=C(NCc1ccc(/C=c2\sc3n(c2=O)CCN=3)o1)C(=O)Nc1ccccc1	x	x	x	59*	i
COc1ccccc1/C=c1\sc2nc(-c3ccco3)nn2c1=O	94	-2	16	57*	i
COc1cc(/C=C2\C(=N)N3N=C(S(C)(=O)=O)SC3=NC2=O)cc(OC)c1OCCOc1ccccc1C	85	0	26*	23	i
COc1ccc(OC)c(-c2csc(NC(=O)COC(=O)C3CCC3)n2)c1	109	0	1	x	x
O=C(O)CCCCCN1C(=O)/C(=C\c2ccc(-c3ccc(Cl)cc3)o2)SC1=S	91	0	8	4	i
CN(C)/C=C/C(=O)/C=C/c1cn(-c2ncc(C(F)(F)F)cc2Cl)c2ccccc12	112	-1	20	58*	i
CC(=O)N1c2ccc(S(=O)(=O)N3CCCC3C(=O)NCc3ccccc3Cl)cc2CC1C (configuration not stated)	108	0	3	3	i
COCCOC(=O)C1=C(C)NC(=O)N(C(C)=O)C1c1ccc(Cl)cc1 (configuration not stated)	107	0	5	-2	i
Cc1ccc(OCc2cc(C(=O)NC(C)Cc3cnccn3)no2)cc1C (configuration not stated)	104	0	-1	-13	i
Cc1oc(S(=O)(=O)N2CCCCC2)cc1NC(=O)Nc1ccc(F)cc1	91*	3	-4	-5	x
Cc1ccc(-c2csc3ncnc(OCC(=O)NC(=O)NCc4ccco4)c23)cc1	103	0	15	49*	i
N=c1c(S(=O)(=O)c2ccc(Cl)cc2)cc2c(=O)n3ccccc3nc2n1CCc1ccccc1	x	0	25	5	i
CCCCn1c(SCC(=O)c2ccc(OC)cc2OC)nc2cc(S(N)(=O)=O)ccc21	97	-1	19	79*	x
CCO[C@@H]1OC(C(=O)NCc2ccccc2)=C[C@H](C2CCCCC2)[C@H]1CCCO	103	-1	-6	-7	i
Cc1ccc(-c2ccc(=O)n(CC(=O)NCC3COCCO3)n2)cc1 (configuration not stated)	98	0	2	-7	i
CC1CCCCN1C(=O)CN1CCC(c2nc3ccc(Cl)cc3[nH]2)CC1 (configuration not stated)	99	3	-8	-1	i
CCn1c(CSc2n[nH]c(N)n2)nc2cc(C(=O)O)ccc21	104	0	2	-3	i
O=c1cc(CSc2nnc(-c3cccs3)n2Cc2ccccc2)nc2sc3ccccc3n12	96	-1	18	60*	i
Cc1ccc(NC(=O)c2cc(-n3cnnc3)ccc2Cl)cc1	104	0	-5	0	i
Cc1cccc(NC(=O)C2CCN(S(=O)(=O)c3cccc4nsnc34)CC2)n1	98	-1	10	5	i
C/C(=N\Nc1ccc(F)cc1F)c1ccc(F)cc1	x	x	x	54*	i
O=C(C(Cc1ccccc1)N1C(=O)c2ccccc2C1=O)N1c2ccccc2CCc2ccccc21 (configuration not stated)	82	-1	10	10	+
COc1cccc(CNc2nc3nc(C)cc(C)n3n2)c1	106	-1	-1	-1	+
CCC(=O)OC1(C)C(=O)C=C2C=C(CCCC(=O)OC)OC=C2C1=O (configuration not stated)	98	0	12	53*	i
